Hits are enriched below; roughly 29% of the tested compounds scored in any of these assays.
CYP2C19 inh: blockers of cytochrome P450 2C19 activity – biochemical, luminescence, ADME assay, primary screen. P33261. CYP2C19 Supersomes, luciferin-H EGE luminescence, 30 min. inhibition, % at 5 µM. actives 21% (n = 96,000). AID 778, 2007;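 active = CYP2C19 inhibition above a set limit at 5 µM in the primary screen, cut at about 50% in these data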;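 note: plate controls were negative control wells for no effect and 2.5 mM tranylcypromine positive control for full effect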
Target sequence (P33261 whole entry, looked up): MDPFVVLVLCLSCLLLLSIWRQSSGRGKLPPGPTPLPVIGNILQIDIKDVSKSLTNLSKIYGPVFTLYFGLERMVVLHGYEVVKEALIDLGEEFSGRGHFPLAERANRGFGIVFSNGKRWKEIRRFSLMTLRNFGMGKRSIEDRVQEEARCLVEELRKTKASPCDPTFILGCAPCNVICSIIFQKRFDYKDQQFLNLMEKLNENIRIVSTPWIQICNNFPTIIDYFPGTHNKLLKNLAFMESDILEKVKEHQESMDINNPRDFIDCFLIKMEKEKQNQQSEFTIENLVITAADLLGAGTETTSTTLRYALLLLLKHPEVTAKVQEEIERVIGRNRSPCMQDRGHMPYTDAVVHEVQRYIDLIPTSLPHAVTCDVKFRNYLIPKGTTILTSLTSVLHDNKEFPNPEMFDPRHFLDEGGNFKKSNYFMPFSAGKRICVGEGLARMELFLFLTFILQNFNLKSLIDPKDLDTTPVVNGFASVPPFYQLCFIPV
E coli WT exp: growth inhibitors of wild-type E. coli, primary screen, strain BW25113, expanded library, OD600 | OD600 absorbance | growth inhibition, % at 100 µM | actives 0.15% (n = 98,000) | AID 710, 2007;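 active = growth inhibition above about 50% at one test dose, limit read from the data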;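 note: growth measured after 20 h incubation at 37 °C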
tolC growth inh: growth inhibitors of E. coli tolC mutant, primary screen, strain BW25113 ΔtolC::kan, 384-well; OD615; growth inhibition, % at 10 µM (by protocol); actives 2.2% (n = 65,000); AID 573, 2007;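 active = growth inhibition at or above a cutoff equal to the mean over every tested compound plus 3 SD, cut at about 60% in these data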;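 note: growth measured after 20 h incubation at 37 °C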
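Test system: E. coli BW25113 ΔtolC::kan bacteria | Medium: Kanamycin-containing LB broth (50 µg/mL) | Dosing: One dose of 10 µM final | Times: 20 h incubation with compound, 37 °C | Detection: Optical density read at 615 nm | Read-out basis: Percent growth inhibition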
CYP2C9 inhib: blockers of cytochrome P450 2C9 activity – biochemical, luminescence, ADME assay, primary screen. actives 20% (n = 96,000). inhibition, % at 5 µM. CYP2C9 Supersomes, luciferin-H conversion. P11712;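 active = blocking of liver enzyme CYP2C9 beyond about 50% at 5 µM, limit read from the data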
CYP2C19 act: human CYP2C19 activators, primary screen, biochemical, luminescence. Cytochrome P450 2C19 (Homo sapiens), P33261. AID 1025, 2008. activation factor at 5 µM. 96,000 tested, under 10 active. recombinant CYP2C19, luciferin-H EGE luminescence; stronger effect = higher value; 0 = fully inhibited enzyme, 1 = untreated enzyme;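 active = activation factor of at least 2 at 5 µM in the primary screen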;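 note: 0 = wells with 2.5 mM tranylcypromine and 1 = vehicle-only wells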
CYP2C9 act: human CYP2C9 activators, primary screen, biochemical, luminescence | activation factor at 5 µM | Cytochrome P450 2C9 (Homo sapiens), P11712 | recombinant CYP2C9, luciferin-H conversion; stronger effect = higher value; factor 1 = untreated enzyme, 0 = blocked | actives 1.4% (n = 96,000);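 active = activation factor of 2 or more for CYP2C9 at a 5 µM dose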;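 note: 0 = sulfaphenazole-blocked wells and 1 = vehicle-only wells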
Starred values were filed as active, the others as inactive; x = no result given.

SMILES | CYP2C19 inh | E coli WT exp | tolC growth inh | CYP2C9 inhib | CYP2C19 act | CYP2C9 act
CCOc1ccccc1N1CCN(C(=O)c2ccncc2)CC1 | 99* | 4 | -1 | 67* | 0 | 0.3
COc1ccc(C)cc1NC(=O)CN1CCN(S(=O)(=O)c2ccc(Br)cc2)CC1 | -12 | 0 | -6 | 19 | 1.1 | 0.8
COc1ccc(OC)c(NC(=O)CSCC(=O)O)c1 | 10 | -2 | -35 | -4 | 0.9 | 1
CCOC(=O)c1cc(-c2ccc(C#N)cc2)nc2c1c(C)nn2CCC#N | 11 | 0 | x | 52* | 0.9 | 0.5
Cn1c(Cc2ccccc2)nnc1SCC(=O)Nc1ccc2c(c1)OCO2 | 87* | 6 | -8 | 55* | 0.1 | 0.5
C=CCNC(=O)c1ccc2c(c1)nnn2C | 4 | 3 | -6 | 0 | 1 | 1
CCN1CCN(C(C(=O)NC2CCCCC2)c2ccc(Cl)cc2)CC1 (stereo unspecified) | 43 | -2 | x | -29 | 0.6 | 1.3
Clc1ccc(SCCn2cncn2)cc1 | 35 | 7 | -11 | 31 | 0.7 | 0.7
O=C1CSC(c2ccc(F)cc2)N1c1nnc(C23CC4CC(CC(C4)C2)C3)s1 (stereo unspecified) | 41 | -7 | x | 42 | 0.6 | 0.6
CN(C)c1nc(N)nc(CSc2nnnn2-c2ccc(F)cc2)n1 | 76* | 4 | x | 36 | 0.2 | 0.6
CC(C)(C)NS(=O)(=O)c1ccc(CCC(=O)Nc2ccc3c(c2)OCO3)cc1 | 58* | -4 | x | 94* | 0.4 | 0.1
Cc1nc2ccc(NC3=NCCCCC3)cc2s1 | -3 | 3 | -4 | -3 | 1 | 1
CCOC(=O)NCc1ccc(Cl)c(Cl)c1 | 46 | 15 | 14 | -1 | 0.5 | 1
CCCCn1c(SCC(=O)Nc2ccc(OC)cc2)nc2ccc(N3CCOCC3)cc2c1=O | 84* | -2 | 14 | 100* | 0.2 | 0
Cc1ccc(NC(=O)CCCCCC2NC(=O)NC2C)cc1 (stereo unspecified) | 61* | 8 | -6 | -48 | 0.4 | 1.5
COc1ccc(NC(=O)C2CCN(S(=O)(=O)c3c(C)noc3C)CC2)cc1Cl | 78* | -6 | x | 68* | 0.2 | 0.3
CCOC(=O)c1sc(SCC(=O)Nc2ccc(N(C)C)cc2)nc1N | 69* | 4 | 3 | 57* | 0.3 | 0.4
Cc1ccccc1Cn1cccc1/C=C1/C(=N)N2C=CSC2=NC1=O | 46 | -11 | x | 85* | 0.5 | 0.1
Cc1cc2cc(CNC(=O)c3ccc4c(c3)OCO4)ccc2n1C | 72* | -1 | 5 | -9 | 0.3 | 1.1
Cc1ccnc(SCC(=O)Nc2oc(-c3ccccc3)c(-c3ccccc3)c2C#N)n1 | 36 | -13 | 1 | 88* | 0.6 | 0.1
Cc1cc(C)n(C(=O)c2cc3c(s2)CCCC3)n1 | 1 | 0 | x | 1 | 1 | 1
COCCn1c(SCc2ccc(C(=O)OC)o2)nc2ccccc2c1=O | 98* | 2 | 5 | 92* | 0 | 0.1
O=C(C/C=N/OCc1c(Cl)cccc1Cl)c1ccccc1 | 22 | 3 | x | 0 | 0.8 | 1
O=C(NCc1ccco1)Nc1ccc2snnc2c1 | 83* | 28 | 7 | 86* | 0.2 | 0.1
O=C(Nc1ccccc1N1CCCCC1)c1ccc(N2C(=O)c3ccccc3C2=O)cc1 | 49 | -18 | x | 55* | 0.5 | 0.5
SMILES | CYP2C19 inh | E coli WT exp | tolC growth inh | CYP2C9 inhib | CYP2C19 act | CYP2C9 act
CCOCC(=O)Nc1nnc(COCC)s1 | -6 | 5 | -13 | -3 | 1.1 | 1
Cc1cc(NC(=O)c2ccccc2)ncc1NC(=O)c1ccco1 | 95* | 4 | -10 | 56* | 0.1 | 0.4
COc1ccccc1-c1c(C#N)c(SCC(=O)N2CCCC2)nc(C)c1C(N)=O | -7 | -4 | -8 | 2 | 1.1 | 1
NC(=O)CN1CCN(C(=O)Nc2ccccc2)CC1 | -4 | 4 | -11 | -7 | 1 | 1.1
CCOc1cc(C2C(C#N)=C(N)Oc3n[nH]c(-c4ccccc4)c32)ccc1O (stereo unspecified) | 71* | -8 | 10 | 94* | 0.3 | 0.1
CCOC(=O)c1[nH]c(C)c(C(=O)N2CCOCC2)c1C | 3 | 6 | -5 | 5 | 1 | 1
Cc1c(NC(=O)Nc2ccc(Cl)c(Cl)c2)c(=O)n(-c2ccccc2)n1C | 13 | 13 | 100* | 3 | 0.9 | 1
O=C(NCc1ccncc1)C(F)(F)C(F)(F)C(=O)NCc1ccncc1 | 46 | 2 | -5 | 93* | 0.5 | 0.1
COCCn1c(SCC(=O)c2ccc3c(c2)OCCO3)nnc1-c1ccco1 | 65* | 2 | -21 | 42 | 0.4 | 0.6
CC(=O)c1ccc(Oc2ncnc3sccc23)c(CN2CCOCC2)c1 | x | 3 | -5 | x | x | x
CCSc1nnc(NC(=O)c2cnccn2)s1 | -6 | x | -2 | -3 | 1.1 | 1
Cc1ccc(OCCCOc2cccc3cccnc23)cc1C | 72* | 13 | x | -183 | 0.3 | 2.8*
CCOC(=O)c1sc2ccccc2c1OC(=O)c1ccccc1 | 85* | 5 | x | 90* | 0.2 | 0.1
CC1CCCN(c2ccc(C(=O)NCc3cccs3)cn2)C1 (stereo unspecified) | x | 0 | 13 | x | x | x
Clc1ccc2c(c1)C1OCCC1C(c1ccco1)N2 (stereo unspecified) | 48 | -1 | x | 36 | 0.5 | 0.6
Cc1cc(C(=O)N/N=C/c2cccc([N+](=O)[O-])c2)c(C)o1 | 8 | -9 | x | 10 | 0.9 | 0.9
COc1cc(-c2nc(Cc3ccccc3Cl)no2)cc(OC)c1OC | 26 | -1 | 67* | 14 | 0.7 | 0.9
C[N+]1=C2CCCCCN2C(O)(c2ccccc2)C1 (stereo unspecified) | -16 | -6 | -9 | -8 | 1.2 | 1.1
COc1ccc(OC)c(C2C(C(=O)c3cccs3)=C(O)C(=O)N2CCN(C)C)c1 (stereo unspecified) | -6 | 0 | -8 | -3 | 1.1 | 1
COC(=O)c1ccccc1NC(=O)Nc1nnc(N2CCCCC2C)s1 (stereo unspecified) | x | x | 7 | x | x | x
